From ChEMBL document CHEMBL1129428 (J Med Chem, 1996)

How the values were obtained:
Rattus norvegicus [1] = assay: Compound was tested for anticonvulsant activity after Oral Administration into Rats by using MES screen test after 4h,dose 30 mg/kg; number of rats out of four which were protected; format: functional
Method in brief: (§1)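 Rats received the compound orally. […] Rats were tested in the MES screen at 0.25, 0.5, 1, 2 and 4 h. Each value is the number of rats protected out of 4. The test followed NINDS procedures.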

Rattus norvegicus [2] = assay: Compound was tested for anticonvulsant activity after Oral Administration into Rats by using MES screen test after 0.25h,dose 30 mg/kg; No activity was demonstarted; format: functional, organism-based; design: dose 30 mg/kg; method in brief: as §1
Rattus norvegicus [3] = assay: Compound was tested for anticonvulsant activity after Oral Administration into Rats by using MES screen test after 2h,dose 30 mg/kg; number of rats out of four which were protected; format: functional; method in brief: as §1
Rattus norvegicus [4] = assay: Compound was tested for anticonvulsant activity after Oral Administration into Rats by using MES screen test after 0.5h,dose 30 mg/kg; No activity was demonstarted; format: functional, organism-based; design: dose 30 mg/kg; method in brief: as §1
Rattus norvegicus [5] = assay: Compound was tested for anticonvulsant activity after Oral Administration into Rats by using MES screen test after 1h,dose 30 mg/kg; number of rats out of four which were protected; format: functional; method in brief: as §1
Mus musculus [6] = assay: Anticonvulsant activity after intraperitoneal injection into mice by using MES screen test after 0.5 hr; format: functional
Mus musculus [7] = assay: Anticonvulsant activity after intraperitoneal injection into mice measured in a maximal electroshock scree (MES) screen; format: functional
Mus musculus [8] = assay: Anticonvulsant activity after intraperitoneal injection into mice by using scPTZ screen after 0.5 hr; format: functional
Mus musculus [9] = assay: Anticonvulsant activity after intraperitoneal injection into mice by using scPTZ screen test after 4 hr; format: functional
Mus musculus [10] = assay: Toxicity after intraperitoneal injection into mice by using toxicity screen test after 0.5 hr; format: organism-based; settings: in vivo, ip
Method in brief: (§2)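 Mice injected intraperitoneally at 30, 100 and 300 mg/kg and examined 0.5 and 4 h afterwards. Each entry is the minimum dose giving activity (MES protection, scPTZ protection, or rotorod failure for neurotoxicity) in half or more of the mice. Activity is called absent if nothing occurs at 300 mg/kg.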

Mus musculus [11] = assay: Compound was tested for toxicity after intraperitoneal injection into mice by using toxicity screen test after 4 hr; format: organism-based; settings: in vivo, ip; method in brief: as §2
Rattus norvegicus [12] = assay: Compound was tested for anticonvulsant activity after Oral Administration into Rats by using MES screen test after 0.25h,dose 12.5 mg/kg; No activity was demonstarted; format: functional, organism-based; design: dose 12.5 mg/kg; method in brief: as §1
Rattus norvegicus [13] = assay: Compound was tested for anticonvulsant activity after Oral Administration into Rats by using MES screen test after 4h,dose 12.5 mg/kg; number of rats out of four which were protected; format: functional; method in brief: as §1
Rattus norvegicus [14] = assay: Anticonvulsant activity after oral administration into rats; format: functional; design: concentration or dose not given beside the values
Rattus norvegicus [15] = assay: Compound was tested for anticonvulsant activity after Oral Administration into Rats by using MES screen test after 1h,dose 12.5 mg/kg; number of rats out of four which were protected; format: functional; method in brief: as §1
Rattus norvegicus [16] = assay: Compound was tested for anticonvulsant activity after Oral Administration into rat by using MES screen test after 2 hr; format: functional
Method in brief: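 Rats dosed orally, typically at 50 mg/kg first, then mostly 12.5 mg/kg (some compounds at 30 mg/kg), and tested by maximal electroshock. Four rats per compound, scored at 0.25, 0.5, 1, 2 and 4 h as the number of rats protected out of 4.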

[17] = Compound was tested for toxicity after oral administration in rat by using neurotoxicity screen test after 0.25-24 hr; format: organism-based; settings: in vivo
Method in brief: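 Rat neurotoxicity after oral dosing, observed at 0.25, 0.5, 1, 2, 4, 6, 8 and 24 h (8 h omitted for one compound).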

[18] = Protection index = TD50/ED50 (MES); format: ADME, organism-based; settings: rat, in vivo; read-out: PI
Rattus norvegicus [19] = assay: Compound was tested for anticonvulsant activity after Oral Administration into Rats by using MES screen test after 2h,dose 12.5 mg/kg; number of rats out of four which were protected; format: functional; method in brief: as §1
Mus musculus [20] = assay: Compound was tested for anticonvulsant activity after intraperitoneal injection into mice by using MES screen test after 1 hr; format: functional; settings: ip
Method in brief: (§3)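 Quantitative intraperitoneal mouse testing in the MES, scPTZ or rotorod neurotoxicity screens at the peak time given for each compound (0.25–2 h). ED50 or TD50 reported in mg/kg with 95% CI and slope (SE).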

[21] = Compound was tested for toxicity after intraperitoneal injection into mice by using neurotoxicity screen test after 4 hr; format: organism-based; settings: mouse, in vivo, ip; method in brief: as §2
[22] = Protection index = TD50/ED50; format: ADME; settings: read-out: PI
Mus musculus [23] = assay: Compound was tested for anticonvulsant activity after intraperitoneal injection into mice by using scPTZ screen test after 1 hr; format: functional; settings: ip; method in brief: as §3
Mus musculus [24] = assay: Compound was tested for anticonvulsant activity after intraperitoneal injection into mice by using MES screen test after 0.5 hr; format: functional; settings: ip; method in brief: as §2
Mus musculus [25] = assay: Compound was tested for anticonvulsant activity after intraperitoneal injection into mice by using scPTZ screen test after 0.5 hr; format: functional; settings: ip; method in brief: as §2
[26] = Compound was tested for toxicity after intraperitoneal injection into mice by using neurotoxicity screen test after 1 hr; format: organism-based; settings: mouse, in vivo, ip; method in brief: as §3
Rattus norvegicus [27] = assay: Compound was tested for anticonvulsant activity after Oral Administration into Rats by using MES screen test after 0.25h,dose 12.5 mg/kg; number of rats out of four which were protected; format: functional; method in brief: as §1
[28] = Protection index = TD50/ED50 (MES); settings: mouse, in vivo; read-out: PI
Mus musculus [29] = assay: Compound was tested for anticonvulsant activity after intraperitoneal injection into mice by using MES screen test after 2 hr; format: functional; settings: ip; method in brief: as §3
Mus musculus [30] = assay: Compound was tested for anticonvulsant activity after intraperitoneal injection into mice by using scPTZ screen test after 2 hr; format: functional; settings: ip; method in brief: as §3
[31] = Compound was tested for toxicity after intraperitoneal injection into mice by using neurotoxicity screen test after 2 hr; format: organism-based; settings: mouse, in vivo, ip; method in brief: as §3
Rattus norvegicus [32] = assay: Compound was tested for anticonvulsant activity after Oral Administration into Rats by using MES screen test after 4h,dose 12.50 mg/kg; number of rats out of four which were protected; format: functional; settings: dose 12.5 mg/kg; method in brief: as §1
Rattus norvegicus [33] = assay: Compound was tested for anticonvulsant activity after Oral Administration into Rats by using MES screen test after 0.5h,dose 12.5 mg/kg; No activity was demonstarted; format: functional, organism-based; design: dose 12.5 mg/kg; method in brief: as §1
Rattus norvegicus [34] = assay: Compound was tested for anticonvulsant activity after Oral Administration into Rats by using MES screen test after 2h,dose 12.5 mg/kg; No activity was demonstarted; format: functional, organism-based; design: dose 12.5 mg/kg; method in brief: as §1
Rattus norvegicus [35] = assay: Compound was tested for anticonvulsant activity after Oral Administration into Rats by using MES screen test after 4h,dose 12.5 mg/kg; No activity was demonstarted; format: functional, organism-based; design: dose 12.5 mg/kg; method in brief: as §1
Rattus norvegicus [36] = assay: Compound was tested for anticonvulsant activity after Oral Administration into Rats by using MES screen test after 1h,dose 12.5 mg/kg; No activity was demonstarted; format: functional, organism-based; design: dose 12.5 mg/kg; method in brief: as §1

Row | SMILES | Dose (Mus musculus [6]) [mg/kg] | Dose (Mus musculus [7]) [mg/kg] | Dose (Mus musculus [8]) [mg/kg] | Dose (Mus musculus [10]) [mg/kg] | Dose (Mus musculus [11]) [mg/kg] | Activity (Rattus norvegicus [12]) | Activity (Rattus norvegicus [13]) | Activity (Rattus norvegicus [14]) | Activity (Rattus norvegicus [15]) | Activity (Rattus norvegicus [19]) | other results
1 | NC(=O)N/N=C\c1ccccc1Oc1ccc(F)cc1 | – | – | – | – | – | – | – | – | – | – | Activity (Rattus norvegicus [1]): 1; Activity (Rattus norvegicus [2]): No activity; Activity (Rattus norvegicus [3]): 2; Activity (Rattus norvegicus [4]): No activity; Activity (Rattus norvegicus [5]): 1
2 | Cc1ccccc1Oc1ccc(/C=N/NC(N)=O)cc1 | 30 | 100 | 100 | 300 | 300 | No activity | 4 | 4 | 3 | 4 | Dose (Mus musculus [9]): 100 mg/kg; ED50 (Rattus norvegicus [16]): 5.65 mg/kg; TD50 [17]: > 500 mg/kg; selectivity ratio [18]: > 88
3 | CCCc1ccc(Oc2ccc(/C=N/NC(N)=O)cc2)cc1 | 100 | 100 | 300 | – | 300 | No activity | 2 | 1 | 2 | 4 | ED50 (Mus musculus [20]): 11 mg/kg; TD50 at 4 h [21]: 243 mg/kg; ED50 (Rattus norvegicus [16]): 2.63 mg/kg; TD50 [17]: > 500 mg/kg; selectivity ratio [22]: 3.05; ED50 (Mus musculus [23]): 79.6 mg/kg
4 | NC(=O)N/N=C\c1ccc(OS(=O)(=O)c2ccccc2)cc1 | 30 | 30 | 30 | 300 | 300 | – | 3 | 2 | 2 | 4 | ED50 (Mus musculus [24]): 25.3 mg/kg; ED50 (Mus musculus [25]): > 100 mg/kg; TD50 at 1 h [26]: 113 mg/kg; Activity (Rattus norvegicus [27]): 1; selectivity ratio [28]: 4.47
5 | NC(=O)N/N=C/c1ccc(Sc2ccc(Br)cc2)cc1 | 100 | 30 | – | – | 300 | No activity | 4 | 1 | 3 | 4 | Dose (Mus musculus [9]): 300 mg/kg; ED50 (Mus musculus [29]): 24.4 mg/kg; ED50 (Mus musculus [30]): > 200 mg/kg; TD50 at 2 h [31]: 123 mg/kg; selectivity ratio [28]: 5.03
6 | Cc1cccc(Oc2ccc(/C=N/NC(N)=O)cc2)c1C | – | 100 | – | – | – | No activity | – | – | 1 | – | Activity (Rattus norvegicus [32]): 1; Activity (Rattus norvegicus [33]): No activity; Activity (Rattus norvegicus [34]): No activity
7 | CC/C(=N/NC(N)=O)c1ccc(Sc2ccc(F)cc2)cc1 | 30 | 100 | – | 100 | 100 | – | – | – | – | – | Activity (Rattus norvegicus [1]): 3; Activity (Rattus norvegicus [2]): No activity; Activity (Rattus norvegicus [3]): 3; Activity (Rattus norvegicus [4]): No activity; Activity (Rattus norvegicus [5]): 2
8 | CC/C(=N/NC(N)=O)c1ccccc1Oc1ccc(F)cc1 | – | – | – | – | 300 | No activity | – | – | – | – | Activity (Rattus norvegicus [35]): No activity; Activity (Rattus norvegicus [33]): No activity; Activity (Rattus norvegicus [36]): No activity; Activity (Rattus norvegicus [34]): No activity
